TNAP inh hiacc – inhibitors of human TNAP at high phosphate acceptor concentration; purified TNAP, CDP-star luminescence, 1 M DEA; 0.03% of 200,000 active; inhibition, % at 20 µM;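 active = over 50% inhibition of tissue-nonspecific alkaline phosphatase at 20 µM in the single-dose screen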
Target sequence (P05186 whole entry, looked up): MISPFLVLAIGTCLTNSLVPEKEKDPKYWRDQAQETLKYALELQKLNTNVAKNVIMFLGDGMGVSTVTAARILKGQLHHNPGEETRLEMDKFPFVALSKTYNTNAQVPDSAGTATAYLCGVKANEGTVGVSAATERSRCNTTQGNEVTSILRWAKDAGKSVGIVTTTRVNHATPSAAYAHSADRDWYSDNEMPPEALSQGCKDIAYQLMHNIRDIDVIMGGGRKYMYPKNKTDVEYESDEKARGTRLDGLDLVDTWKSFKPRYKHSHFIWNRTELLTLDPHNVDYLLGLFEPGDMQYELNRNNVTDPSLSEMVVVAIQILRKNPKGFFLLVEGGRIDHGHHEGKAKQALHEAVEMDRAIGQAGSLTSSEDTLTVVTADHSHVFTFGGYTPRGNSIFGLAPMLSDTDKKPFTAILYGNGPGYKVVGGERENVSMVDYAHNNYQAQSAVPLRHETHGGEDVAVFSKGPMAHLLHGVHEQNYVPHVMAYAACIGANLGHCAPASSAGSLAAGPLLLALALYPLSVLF
TNAP act hi DEA – TNAP (human) activation, high acceptor; AID 1136; purified TNAP, CDP-star luminescence, 1 M DEA, 30 min; hits give high values; 0 = EDTA background, 1 = DMSO-only activity; 200,000 tested, under 10 active; P05186; activation factor at 20 µM;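 active = activation factor at least 2 at 20 µM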
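Test system – human TNAP · Doses – 20 µM single point · Incubation – 30 min, room temperature · Signal – luminescent substrate turnover signal · Read-out basis – activation factor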
TNAP inh noacc – blocks human TNAP activity with no phosphate acceptor present. P05186. purified TNAP, CDP-star luminescence, 30 min. inhibition, % at 20 µM. 0.26% of 200,000 active. AID 1012;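 active = tissue-nonspecific alkaline phosphatase inhibition above about 50% at 20 µM in the single-dose screen, limit read from the data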
Arbovirus anti – blocks arbovirus infection | arbovirus infection cell-based antiviral screen | inhibition, % at 10 µM | 0.37% of 200,000 active; in the data active = inhibition above about 30%
WT yeast gro inh – growth inhibition of WT yeast, mitochondrial fusion screen | inhibition, % at 10 µM | mitochondrial fusion phenotypic screen, WT strain | 2.1% of 190,000 active; in the data active = inhibition above about 58%; tested in S. cerevisiae
Large screens that a line does not name were inactive. An excerpt weighted towards active compounds, which were near 2.6% of everything screened.

CC1(C)C=Cc2c(c3c(c4c(=O)c(-c5ccc(O)cc5)coc24)OC(C)(C)CC3)O1	WT yeast gro inh 71.4
COc1cc(CNn2c(C)n[nH]c2=S)cc(Cl)c1OCc1ccccc1	none
Cc1cccc(/C(N)=N/OC(=O)COc2ccc(Cl)cc2)c1	Arbovirus anti 36
COc1c(/C=N/Nc2nc(N3CCCCC3)nc(N3CCCCC3)n2)cccc1[N+](=O)[O-]	none
COc1ccc(-c2csc(Nc3ncccc3C)n2)cc1OC	Arbovirus anti 40.9
COc1ccc2c(c1[N+](=O)[O-])CCC/C2=N/OC(=O)c1cccc2ccccc12	none
OCCN1CCN(CCCN2c3ccccc3Sc3ccc(C(F)(F)F)cc32)CC1	none
Cc1ccc(C2CC(c3ccc(Cl)cc3)=NNC2=O)cc1 (stereo not given)	none
O=C1CC(NCc2ccncc2)C(=O)N1c1ccc(Cl)cc1 (stereo not given)	none
CC(C)SC1=NC(C)(C)C=C(/C=C/c2ccc(Cl)cc2Cl)N1	WT yeast gro inh 77
Cc1ccc(-n2nnnc2C(Cl)(Cl)c2nnnn2-c2ccc(C)cc2)cc1	WT yeast gro inh 95
Cc1ccc(C)c(N2CCN(C(=O)c3ccccc3Br)CC2)c1	WT yeast gro inh 58.2 (no result: TNAP inh hiacc, TNAP act hi DEA, TNAP inh noacc)
CCn1c(=O)c([N+](=O)[O-])c(Cl)c2ccccc21	WT yeast gro inh 62
S=c1[nH]c(-c2ccccc2)cn1/N=C/c1cccc2ccccc12	WT yeast gro inh 75
O=C(Nc1sc2c(c1C(=O)O)CCC2)c1ccc(F)cc1	Arbovirus anti 42
Cc1ccc(N(CC(=O)N/N=C/c2cccc(Br)c2)S(C)(=O)=O)cc1	none
COC(=O)c1ccc(NC(=S)NCCc2cccc(C)c2)cc1	none
CN1C(=O)/C(=C2\SC(=S)N(CC3CCCO3)C2=O)c2ccccc21 (stereo not given)	none
CCC1=NN2C(=N)/C(=C\c3cccn3-c3ccc(Cl)cc3)C(=O)N=C2S1	none
COc1ccc(Cl)cc1NC(=S)N1CCCC1	none
CCOC(=O)c1c(O)c2c(n(Cc3ccco3)c1=O)CCCC2	Arbovirus anti 31
Cc1ccc(NC(=O)c2ccco2)c([N+](=O)[O-])c1	none
Cc1ccc(Nc2nc3nonc3[nH]c2=O)cc1Cl	WT yeast gro inh 63.7
Cc1cc(N=Cc2c(O)ccc3cc(Br)ccc23)no1	Arbovirus anti 55
COC(=O)c1c(NC(=O)c2ccccc2)sc(Cc2ccccc2)c1C	WT yeast gro inh 68
CCOc1ccc(C(=O)OCC(=O)Nc2cc(C)on2)cc1OCC	none
Cc1nc(NC(=O)c2ccccc2)sc1-c1csc(Nc2cccc(F)c2)n1	WT yeast gro inh 80
CC(=O)Nc1ccc(Cc2ccncc2)cc1	none
CCN(CC)S(=O)(=O)c1cccc(NC(=O)c2ccc(Br)cc2)c1	WT yeast gro inh 70
N#Cc1c(NC(=O)CSc2nnc(-c3ccncc3)n2CC2CCCO2)sc2c1CCCC2 (stereo not given)	TNAP inh hiacc 51.1
COc1ccc(NC(=S)NCCc2ccc(Cl)cc2)c(OC)c1	WT yeast gro inh 66.6
Cc1cc(Nc2cccc(C(F)(F)F)c2)n2nc(C)nc2n1	WT yeast gro inh 79.1
CCc1ccc(CC2S/C(=C(\C#N)C(C)=O)NC2=O)cc1 (stereo not given)	Arbovirus anti 33
c1ccc(-c2ccc(-c3nc(-c4ccccn4)no3)cc2)cc1	WT yeast gro inh 77.9
O=C(NCc1ccc2c(c1)OCO2)c1ccc(CSCc2ccccc2Cl)o1	none
COc1ccc(OCc2cccc(C(=O)NN)c2)cc1	none
CCCCC(CC)CNC(=O)Cn1c(=S)[nH]c2ncccc2c1=O (stereo not given)	none
O=C(NN1CCOCC1)c1cccc(COc2cccc(Br)c2)c1	none
CCCCCCc1cc2cc(C(=O)Nc3ccccc3OC)c(=O)oc2cc1O	Arbovirus anti 80
CCO[C@@H]1OC(C(=O)N2CCN(C)CC2)=C[C@H](c2ccc(C(F)(F)F)cc2)[C@H]1CCCO	none
Cc1cccc2c1-c1sc(C(=O)Nc3nccs3)cc1CO2	Arbovirus anti 82.4
O=C(CSc1n[nH]c(-c2ccccc2F)n1)NCC(=O)Nc1ccc(F)c(F)c1F	TNAP inh noacc 89
COc1ccc(-c2csc(Nc3ccccc3)n2)cc1	WT yeast gro inh 68.6
Cc1ccc(N(CC(O)Cn2c3ccccc3c3ccccc32)S(C)(=O)=O)cc1 (stereo not given)	none
CCCCn1c(CN2CCN(c3cccc(Cl)c3)CC2)nc2c1c(=O)n(C)c(=O)n2C	WT yeast gro inh 72
COc1ccccc1-c1c(C)nn2c(N3CCCCCC3)cc(C)nc12	WT yeast gro inh 61
CCN(CC)C(=O)C(=O)N/N=C/c1ccc(Br)cc1	none
Cc1cccc(C)c1OCCNC(=O)c1ccc2ccccc2n1	WT yeast gro inh 68
CN(C)CCCN(C(=O)CCOc1ccccc1)c1nc2c(F)cccc2s1	none
O=C(c1cccs1)N(Cc1nc2sc3c(c2c(=O)[nH]1)CCCC3)C1CCCC1	WT yeast gro inh 61
N/C(=N/O)c1ccccc1N1CCC(Cc2ccccc2)CC1	WT yeast gro inh 70
Cc1ccc(CONC(=O)/N=C/N(C)C)cc1	none
O=C(OCc1csc(Nc2ccccc2)n1)c1ccc(Cl)cc1	WT yeast gro inh 76
COc1ccc2nc(N3C(=O)CC(Cc4cc(C)cc(C)c4)C3=O)sc2c1 (stereo not given)	Arbovirus anti 39.4
COc1cccc(CC2CC(=O)N(c3ccc4c(C)cc(=O)oc4c3)C2=O)c1 (stereo not given)	none
COc1ccc(/C=N/NC(=O)c2cc(C34CC5CC(CC(C5)C3)C4)[nH]n2)cc1O	TNAP inh noacc 94
COc1ccccc1OCCCOc1c(C)cc(C)cc1Br	none
O=C(Nc1ccc(C(F)(F)F)cc1)c1cc(S(=O)(=O)NCC2COc3ccccc3O2)ccc1F (stereo not given)	WT yeast gro inh 82
Cc1ccc(Nc2nc(N)nc(CSc3nc4ccccc4s3)n2)cc1	WT yeast gro inh 86
CN(C)CCCN(C(=O)CCc1ccccc1)c1nc2c(F)cccc2s1	WT yeast gro inh 60
COc1nc(N2CCCCCC2)nc(N2CCCCCC2)n1	WT yeast gro inh 64
CC(C)CCn1c(=O)c2ccccc2n2c(CN3CCOCC3)nnc12	none
COc1ccc(NC(=O)c2cc(S(=O)(=O)NCC3COc4ccccc4O3)ccc2F)cc1 (stereo not given)	none
O=C(NNc1ccc([N+](=O)[O-])cc1)c1ccccc1Cl	none
CCOC(=O)N1CCN(S(=O)(=O)c2ccc(C)c(C)c2)CC1	WT yeast gro inh 81.5
CCc1cccc(NC(=O)CS(=O)Cc2nc(-c3ccc(C)cc3)oc2C)c1 (stereo not given)	none
Cc1ccc(-c2csc3ncnc(NCCN4CCOCC4)c23)cc1	none
CCOP(=O)(c1ccccc1)c1nc(-c2ccccc2Cl)oc1N1CCCCC1 (stereo not given)	WT yeast gro inh 66
O=C(C1=C[C@@H](c2csc3ccccc23)C[C@@H](OCc2ccc(CO)cc2)O1)N1CCN(Cc2ccccc2)CC1	WT yeast gro inh 94
O=C(CNS(=O)(=O)c1ccccc1)NNC(=O)C(Cl)Cl	TNAP inh noacc 92

Compound activity deposited in PubChem by several laboratories.
